Here are results for 26 molecules from ChEMBL document CHEMBL1156154, “Heterocyclic fused pyridone carboxylic acid M(1) positive allosteric modulators” (Bioorg Med Chem Lett, 2010).

Calls of active or inactive are those of the source. The rule behind the calls is not given here.

The target of series [1] is T1, Muscarinic acetylcholine receptor M1 (Homo sapiens) (UniProt P11229).
T1 sequence (whole entry): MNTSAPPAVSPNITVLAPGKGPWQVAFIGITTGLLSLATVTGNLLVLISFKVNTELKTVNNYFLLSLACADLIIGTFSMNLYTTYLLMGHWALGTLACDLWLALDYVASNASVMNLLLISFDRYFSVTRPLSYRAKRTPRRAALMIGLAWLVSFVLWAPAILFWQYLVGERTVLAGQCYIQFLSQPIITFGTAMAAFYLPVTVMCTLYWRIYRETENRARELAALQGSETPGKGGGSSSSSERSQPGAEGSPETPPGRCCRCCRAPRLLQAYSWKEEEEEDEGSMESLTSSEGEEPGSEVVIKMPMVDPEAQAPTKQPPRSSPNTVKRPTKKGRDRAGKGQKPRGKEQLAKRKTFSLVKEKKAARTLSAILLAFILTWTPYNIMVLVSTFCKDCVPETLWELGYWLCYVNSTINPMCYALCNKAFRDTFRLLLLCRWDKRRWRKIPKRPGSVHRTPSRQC
Description: Positive allosteric modulator activity at human muscarinic M1 receptor expressed in CHO cells assessed as effect on acetylcholine-induced intracellular calcium mobilization by FLIPR assay. The class given is functional, cell-based. The gist of the method:
(§1)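 CHO cells expressing human M1 were run with an EC20 concentration of acetylcholine. Calcium mobilization was read on a FLIPR384. Potency is reported as the inflection point. Percent max is the compound plus EC20 ACh response relative to the maximal acetylcholine effect.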

The target in series [2] is T2, Muscarinic acetylcholine receptor M2 (Homo sapiens) (UniProt P08172).
T2 sequence (whole entry): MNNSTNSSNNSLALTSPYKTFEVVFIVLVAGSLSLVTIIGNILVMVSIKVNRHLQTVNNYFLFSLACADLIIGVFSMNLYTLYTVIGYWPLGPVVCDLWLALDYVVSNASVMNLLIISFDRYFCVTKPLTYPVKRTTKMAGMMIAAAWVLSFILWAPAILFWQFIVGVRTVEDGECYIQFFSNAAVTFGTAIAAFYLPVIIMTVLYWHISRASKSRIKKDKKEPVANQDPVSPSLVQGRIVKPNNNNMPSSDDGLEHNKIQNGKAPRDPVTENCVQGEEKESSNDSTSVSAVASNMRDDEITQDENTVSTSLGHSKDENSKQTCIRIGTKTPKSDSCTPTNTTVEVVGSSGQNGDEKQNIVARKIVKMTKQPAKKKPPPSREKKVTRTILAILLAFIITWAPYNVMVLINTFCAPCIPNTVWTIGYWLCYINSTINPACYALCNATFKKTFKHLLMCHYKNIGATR
The series is described as follows: Positive allosteric modulator activity at human muscarinic acetylcholine M2 receptor expressed in CHO cells assessed as effect on acetylcholine-induced intracellular calcium mobilization by FLIPR assay. The class given is functional, cell-based.

Series [3] concerns the target T3, Muscarinic acetylcholine receptor M4 (Homo sapiens) (UniProt P08173).
T3 sequence (whole entry): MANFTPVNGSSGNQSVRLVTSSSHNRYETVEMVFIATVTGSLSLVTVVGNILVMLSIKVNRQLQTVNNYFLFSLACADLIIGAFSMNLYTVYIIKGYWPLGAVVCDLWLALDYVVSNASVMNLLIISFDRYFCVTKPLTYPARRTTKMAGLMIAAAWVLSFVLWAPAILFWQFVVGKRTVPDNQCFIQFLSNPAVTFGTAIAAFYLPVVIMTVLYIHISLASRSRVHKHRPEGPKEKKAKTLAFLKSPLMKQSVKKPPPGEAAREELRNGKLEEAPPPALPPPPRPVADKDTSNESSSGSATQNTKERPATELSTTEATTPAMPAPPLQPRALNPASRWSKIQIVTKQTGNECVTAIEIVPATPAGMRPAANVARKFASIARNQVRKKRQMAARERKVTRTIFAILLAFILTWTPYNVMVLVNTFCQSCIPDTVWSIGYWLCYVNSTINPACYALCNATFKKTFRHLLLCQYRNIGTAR
Description: Positive allosteric modulator activity at human muscarinic M4 receptor expressed in CHO cells assessed as effect on acetylcholine-induced intracellular calcium mobilization by FLIPR assay. It is filed as functional, cell-based. For orientation: Calcium assays in cells follow changes in intracellular calcium, usually with a dye or a luminescent sensor.

The target in series [4] is Muscarinic acetylcholine receptor M3 (Homo sapiens) (UniProt P20309). Description: Positive allosteric modulator activity at human muscarinic M3 receptor expressed in CHO cells assessed as effect on acetylcholine-induced intracellular calcium mobilization by FLIPR assay. The class given is functional, cell-based.
Muscarinic acetylcholine receptor M3 (Homo sapiens), sequence (P20309 whole entry, looked up): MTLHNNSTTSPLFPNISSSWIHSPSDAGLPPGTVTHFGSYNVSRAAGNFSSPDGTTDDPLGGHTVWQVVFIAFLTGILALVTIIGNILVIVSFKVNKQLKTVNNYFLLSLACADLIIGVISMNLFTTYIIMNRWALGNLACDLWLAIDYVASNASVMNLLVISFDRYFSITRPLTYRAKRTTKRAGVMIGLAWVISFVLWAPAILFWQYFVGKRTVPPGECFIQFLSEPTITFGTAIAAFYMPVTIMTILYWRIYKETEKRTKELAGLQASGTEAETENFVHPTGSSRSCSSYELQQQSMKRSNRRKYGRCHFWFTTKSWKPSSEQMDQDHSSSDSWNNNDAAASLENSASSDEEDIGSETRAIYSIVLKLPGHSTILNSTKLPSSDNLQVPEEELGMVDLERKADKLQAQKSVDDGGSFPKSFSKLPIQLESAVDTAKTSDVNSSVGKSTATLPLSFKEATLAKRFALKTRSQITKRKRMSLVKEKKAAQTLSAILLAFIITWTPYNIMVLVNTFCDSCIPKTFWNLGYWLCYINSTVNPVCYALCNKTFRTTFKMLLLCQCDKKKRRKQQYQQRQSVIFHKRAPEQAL
In series [5] the target is T1, Muscarinic acetylcholine receptor M1 (Homo sapiens). Description: Positive allosteric modulator activity at human muscarinic M1 receptor expressed in CHO cells assessed as effect on acetylcholine-induced intracellular calcium mobilization by FLIPR assay relative to acetylcholine. It is filed as functional, cell-based. In short, it runs like this:
as §1

Series [6] can be described thus: Plasma protein binding in human serum by equilibrium dialysis method.
A short description of series [7]: Plasma protein binding in rat serum by equilibrium dialysis method. In general terms: In equilibrium dialysis only unbound substance equilibrates across the membrane.

On to `O=C(O)c1cn(Cc2ccc(-c3ccncc3)cc2)c2ccsc2c1=O`, for which the IP in series [1] was found to be 0.6 µM. Further, the outcome in series [2], in series [3] and in series [4] was inactive.

As to `Cc1cn(-c2ccc(Cn3cc(C(=O)O)c(=O)c4ccncc43)cc2)cn1`, in series [1], the IP came out at 1.03 µM. In addition, the result in series [2], in series [3] and in series [4] was inactive.

`O=C(O)c1cn(Cc2ccc(-c3ccccc3)cc2)c2cnccc2c1=O`: the Emax (usually the size of the effect at its maximum, as opposed to the concentration needed) in series [5] is 62%. Besides, the IP in series [1] stood at 0.43 µM. For the same molecule, the outcome in series [2], in series [3] and in series [4] was inactive.

`Cc1ccn(-c2ccc(Cn3cc(C(=O)O)c(=O)c4cccnc43)cc2)n1`: in series [1], the IP stood at 0.56 µM. In series [6], the fraction unbound (commonly the share of the substance not bound to proteins or other matrix) is 0.012. The result in series [2], in series [3] and in series [4] was inactive.

For `O=C(O)c1cn(Cc2ccc(-n3cccn3)cc2)c2cnccc2c1=O`, in series [1], the IP came out at 1.14 µM. Also, the result in series [2], in series [3] and in series [4] was inactive.

For the molecule `Cc1cn(-c2ccc(Cn3cc(C(=O)O)c(=O)c4cccnc43)cc2)cn1`, the results for the free fraction (fraction unbound) in series [7] and in series [6] were 0.052 and 0.233, respectively. For the same molecule, the IP in series [1] is 0.34 µM. For the same molecule, the outcome in series [2], in series [3] and in series [4] was inactive.

Consider `O=C(O)c1cn(Cc2ccc(-c3ccccc3)cc2)c2nnccc2c1=O`, for which the Emax in series [5] was found to be 34%. In addition, the IP in series [1] stood at 5.95 µM. Moreover, the outcome in series [2], in series [3] and in series [4] was inactive.

Regarding `Cc1ccn(-c2ccc(Cn3cc(C(=O)O)c(=O)c4sccc43)cc2)n1`, the IP in series [1] was 0.51 µM. Further, the outcome in series [2], in series [3] and in series [4] was inactive.

For `O=C(O)c1cn(Cc2ccc(-n3cccn3)cc2)c2ncccc2c1=O`, the fraction unbound in series [7] is 0.048; in series [6] it was 0.061. In addition, the IP in series [1] was 0.81 µM. Moreover, the result in series [2], in series [3] and in series [4] was inactive.

As for `O=C(O)c1cn(Cc2ccc(-n3ccnc3)cc2)c2ccsc2c1=O`, the free fraction (fraction unbound) is 0.259 in series [7] and 0.199 in series [6]. The IP in series [1] turned out to be 0.24 µM. Also, the outcome in series [2], in series [3] and in series [4] was inactive.

As for `O=C(O)c1cn(Cc2ccc(-c3ccccc3)cc2)c2cccnc2c1=O`, in series [5], the Emax amounted to 92%. The IP in series [1] stood at 1.38 µM. Besides, the result in series [2], in series [3] and in series [4] was inactive.

Take `Cc1ccnn1-c1ccc(Cn2cc(C(=O)O)c(=O)c3ccncc32)cc1`: in series [1], the IP stood at 13 µM. The outcome in series [2], in series [3] and in series [4] was inactive.

Turning to `O=C(O)c1cn(Cc2ccc(-c3cccnc3)cc2)c2ccsc2c1=O`, the IP in series [1] was determined as 0.57 µM. The result in series [2], in series [3] and in series [4] was inactive.

Regarding `COc1ccc(-c2ccc(Cn3cc(C(=O)O)c(=O)c4sccc43)nc2)cn1`, the IP in series [1] amounted to 2 µM. The outcome in series [2], in series [3] and in series [4] was inactive.

Consider `O=C(O)c1cn(Cc2ccc(-c3ccccc3)cc2)c2csnc2c1=O`, for which the Emax in series [5] is 76%. In addition, the IP in series [1] worked out at 3.35 µM. Further, the outcome in series [2], in series [3] and in series [4] was inactive.

In the case of `O=C(O)c1cn(Cc2ccc(-c3ccsc3)cn2)c2ccsc2c1=O`, the IP in series [1] worked out at 1.66 µM. In addition, the outcome in series [2], in series [3] and in series [4] was inactive.

For `O=C(O)c1cn(Cc2ccc(-c3cccnc3)cn2)c2ccsc2c1=O`, in series [1], the IP worked out at 1.05 µM. Moreover, the outcome in series [2], in series [3] and in series [4] was inactive.

Take `CN(C)c1ccc(-c2ccc(Cn3cc(C(=O)O)c(=O)c4sccc43)nc2)cn1`: the IP in series [1] came out at 0.5 µM. The result in series [2], in series [3] and in series [4] was inactive.

Consider `O=C(O)c1cn(Cc2ccc(-c3ccnc(Cl)c3)cn2)c2ccsc2c1=O`, for which the IP in series [1] came to 0.81 µM. Also, the result in series [2], in series [3] and in series [4] was inactive.

`O=C(O)c1cn(Cc2ccc(-c3ccccc3)cc2)c2ncncc2c1=O`: the Emax in series [5] stood at 48%. Moreover, the IP in series [1] turned out to be 87.2 µM. In addition, the outcome in series [2], in series [3] and in series [4] was inactive.

`O=C(O)c1cn(Cc2ccc(-c3ccccc3)cc2)c2nsnc2c1=O`: in series [5], the maximal response (Emax) was found to be 69%. For the same molecule, the IP in series [1] was 3.5 µM. The result in series [2], in series [3] and in series [4] was inactive.

Regarding `Nc1cccc(-c2ccc(Cn3cc(C(=O)O)c(=O)c4sccc43)nc2)c1`, the fraction unbound is 0.099 in series [7] and 0.117 in series [6]. Moreover, the IP in series [1] was determined as 0.038 µM. Besides, the result in series [2], in series [3] and in series [4] was inactive.

`O=C(O)c1cn(Cc2ccc(-c3ccccc3)cc2)c2ccncc2c1=O`: in series [5], the maximum response (Emax) was determined as 4%. Moreover, the IP in series [1] is greater than 100 µM. The outcome in series [2], in series [3] and in series [4] was inactive.

`O=C(O)c1cn(Cc2ccc(-c3ccccc3)cc2)c2ccccc2c1=O`: the Emax in series [5] amounted to 92%. The IP in series [1] was determined as 0.21 µM. Also, the outcome in series [2], in series [3] and in series [4] was inactive.

`Cc1ccnn1-c1ccc(Cn2cc(C(=O)O)c(=O)c3cccnc32)cc1`: in series [1], the IP was found to be 17.9 µM. The outcome in series [2], in series [3] and in series [4] was inactive.

Turning to `Cn1cc(-c2ccc(Cn3cc(C(=O)O)c(=O)c4sccc43)cc2)cn1`, the fraction unbound in series [7] was 0.009; in series [6], 0.066. For the same molecule, the IP in series [1] was determined as 0.15 µM. The result in series [2], in series [3] and in series [4] was inactive.
